This is an account of results in ChEMBL document CHEMBL4342473, “Lead Optimization of Benzoxazolone Carboxamides as Orally Bioavailable and CNS Penetrant Acid Ceramidase Inhibitors” (J Med Chem, 2020).

In data set [1] the target is T1, Acid ceramidase (Homo sapiens) (UniProt Q13510).
T1 sequence (whole entry): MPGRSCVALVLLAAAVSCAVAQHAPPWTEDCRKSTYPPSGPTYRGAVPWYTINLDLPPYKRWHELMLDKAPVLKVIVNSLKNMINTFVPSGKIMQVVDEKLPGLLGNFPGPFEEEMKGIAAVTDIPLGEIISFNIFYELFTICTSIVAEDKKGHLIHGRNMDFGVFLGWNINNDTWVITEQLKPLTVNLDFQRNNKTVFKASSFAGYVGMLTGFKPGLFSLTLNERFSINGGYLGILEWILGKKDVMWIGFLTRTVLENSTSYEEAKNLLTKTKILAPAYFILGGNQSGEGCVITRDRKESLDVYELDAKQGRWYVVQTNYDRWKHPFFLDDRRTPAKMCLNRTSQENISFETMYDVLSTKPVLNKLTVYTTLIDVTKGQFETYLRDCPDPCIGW
The data set can be described thus: Inhibition of acid ceramidase in human SH-SY5Y cells assessed as increase in intracellular accumulation of Cer (d18:1/16:0) measured after 3 hrs by LC/MS analysis. The data set is classed as cell-based. Summed up:
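SH-SY5Y neuroblastoma cells exposed 3 h to 1, 2.5, 5 and 10 μM; AC activity by LC/MS-based assay; ceramide species, sphingosine, SM and HexCer (d18:1/16:0) quantified by LC/MS; means ± S.E.M. of at least six determinations, experiment repeated twice.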

Data set [2] is described as follows: Unbound plasma concentration in C57BL/6J/129SvEV mouse model of Gaucher's disease at 90 mg/kg, ip administered once daily for 14 days measured 1 hr post last dose. The data set is classed as ADME, organism-based. To be noted: in vivo. Summed up: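 4L;C* mice dosed i.p. once daily for 14 days, killed 1 h after last dose (day 14); plasma and brain drug levels measured; unbound concentrations from plasma and brain unbound fractions (mean of two technical replicates); N = 4–8, mixed sexes.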

For `CC(C)CNC(=O)n1c(=O)oc2cc(C3CCN(C)CC3)ccc21`, in data set [1], the inhibition entry was “Dose-dependent effect”. In addition, in data set [2], the “Cp(f)” value is 2320 nM.
